Experimental data published in ChEMBL document CHEMBL4219124, “Alleviating CYP and hERG liabilities by structure optimization of dihydrofuran-fused tricyclic benzo[d]imidazole series - Potent, selective and orally efficacious microsomal prostaglandin E synthase-1 (mPGES-1) inhibitors: Part-2” (Bioorg Med Chem Lett, 2018).

Assays:
[1] = tested on: Prostaglandin F synthase (Homo sapiens); assay: Inhibition of human PGF synthase assessed as decrease in PGF2alpha production at 10 uM relative to control
[2] = molecular target: T1, Cytosolic phospholipase A2 (Homo sapiens) (UniProt P47712); assay: Inhibition of cPLA2 (unknown origin) at 10 uM relative to control
T1 sequence (whole entry): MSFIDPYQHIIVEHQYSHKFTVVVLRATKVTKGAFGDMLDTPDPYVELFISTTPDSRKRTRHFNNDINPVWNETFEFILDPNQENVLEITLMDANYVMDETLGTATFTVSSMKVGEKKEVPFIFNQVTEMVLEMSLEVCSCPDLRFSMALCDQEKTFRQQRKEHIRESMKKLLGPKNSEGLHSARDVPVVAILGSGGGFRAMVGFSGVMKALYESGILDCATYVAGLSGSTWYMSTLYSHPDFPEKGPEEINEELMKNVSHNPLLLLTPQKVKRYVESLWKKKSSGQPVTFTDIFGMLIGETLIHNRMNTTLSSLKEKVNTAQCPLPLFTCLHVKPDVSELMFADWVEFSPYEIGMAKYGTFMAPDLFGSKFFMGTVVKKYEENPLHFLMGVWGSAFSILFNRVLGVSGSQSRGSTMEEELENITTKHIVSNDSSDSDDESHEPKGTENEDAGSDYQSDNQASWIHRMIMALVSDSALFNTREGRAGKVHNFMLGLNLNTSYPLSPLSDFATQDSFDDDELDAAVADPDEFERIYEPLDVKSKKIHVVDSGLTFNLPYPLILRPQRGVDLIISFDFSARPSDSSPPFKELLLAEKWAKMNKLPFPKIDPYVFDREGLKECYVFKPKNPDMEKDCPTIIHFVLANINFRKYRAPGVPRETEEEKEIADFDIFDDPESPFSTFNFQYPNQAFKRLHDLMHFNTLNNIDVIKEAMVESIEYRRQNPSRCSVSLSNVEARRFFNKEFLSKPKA
Outline: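 Selectivity panel against other prostanoid-pathway enzymes. % inhibition values are means of at least two experiments, each in duplicate.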

[3] = Apparent passive permeability of the compound by PAMPA; type: ADME
Outline: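 Passive permeability by PAMPA, using a 2% lecithin in dodecane membrane. Run in triplicate.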

[4] = molecular target: T2, Prostaglandin E synthase (Homo sapiens, UniProt O14684); assay: Inhibition of mPGES1 in human A549 cells assessed as reduction in IL-1beta-induced PGE2 production preincubated for 30 mins followed by incubation with IL-1beta for 16 to 20 hrs measured after 10 mins by HTRF assay; type: cell-based
T2 sequence (O14684 whole entry): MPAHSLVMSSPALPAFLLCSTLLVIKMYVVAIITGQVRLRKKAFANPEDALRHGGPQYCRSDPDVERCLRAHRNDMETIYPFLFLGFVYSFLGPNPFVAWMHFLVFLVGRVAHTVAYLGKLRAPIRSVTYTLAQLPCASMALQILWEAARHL

[5] = molecular target: Prostaglandin F synthase (Homo sapiens); assay: Inhibition of human PGF synthase assessed as decrease in PGF2alpha production
[6] = Cmax in cynomolgus monkey at 10 mg/kg, po; type: ADME, organism-based, Macaca fascicularis; design: dose 10 mg/kg, route oral; details: in vivo
Outline: (§1)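 Single oral dose of 10 mg/kg. Cmax and AUC0-24 taken from the oral arm. Rat: male Sprague-Dawley, dosed in 0.5% methylcellulose suspension, mean ± SD (n = 3). Guinea pig: 20% NMP + 0.5% MC suspension, mean ± SD (n = 3). Dog and cynomolgus monkey: 2.5 μL/mL Tween 80 + 0.5 (w/v) MC suspension.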

[7] = Half life in Sprague-Dawley rat at 10 mg/kg, po; type: ADME, organism-based; details: in vivo
Outline: (§2)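 Half-life calculated from plasma profiles after oral dosing at 10 mg/kg. Rat: male Sprague-Dawley, 0.5% methylcellulose suspension, n = 3. Dog and cynomolgus monkey: Tween 80 (2.5 μL/mL) + 0.5 (w/v) MC suspension.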

[8] = Protein binding in dog plasma at 10 uM after 5 hrs by equilibrium dialysis based LC-MS/MS analysis; type: ADME, cell-free, Canis lupus familiaris; details: read-out: PPB (converted)
Outline: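 Equilibrium dialysis at 10 μM compound; result expressed as percent bound.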

[9] = AUC (0 to 24 hrs) in Dunkin-Hartley guinea pig at 10 mg/kg, po; type: ADME, organism-based, Cavia porcellus; design: time < 24 hr, dose 10 mg/kg, route oral; details: in vivo
Outline: as §1

[10] = Apparent volume of distribution in Beagle dog at 1 mg/kg, iv; type: ADME, organism-based, Canis lupus familiaris; details: in vivo, read-out: Vz
Outline: (§3)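 Intravenous dose of 1 mg/kg; clearance and Vz derived from the i.v. arm. Rat (male Sprague-Dawley) vehicle 20% NMP + 20% ethanol + 60% PEG 200, mean ± SD (n = 3). Dog vehicle 20% NMP + 20% EtOH + 10% PG + 50% PEG 200:water (3:2). Monkey vehicle 10% NMP + 10% ethanol + 10% PEG + 70% PEG200:water (3:2).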

[11] = Oral bioavailability in Sprague-Dawley rat at 10 mg/kg; type: ADME, organism-based; details: in vivo
Outline: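 Plasma PK after 1 mg/kg i.v. and 10 mg/kg p.o.; %F from both routes. Rat: male Sprague-Dawley, oral 0.5% methylcellulose suspension, i.v. 20% NMP/20% ethanol/60% PEG 200, n = 3. Dog oral: Tween 80 2.5 μL/mL + 0.5% MC suspension. Monkey oral: same Tween/MC suspension; i.v. 10% NMP/10% ethanol/10% PEG/70% PEG200-water premix.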

[12] = Clearance in Sprague-Dawley rat at 1 mg/kg, iv; type: ADME, organism-based; details: in vivo
Outline: as §3

[13] = Cmax in Sprague-Dawley rat at 10 mg/kg, po; type: ADME, organism-based; design: dose 10 mg/kg, route oral; details: in vivo
Outline: as §1

[14] = Half life in cynomolgus monkey at 10 mg/kg, po; type: ADME, organism-based, Macaca fascicularis; details: in vivo
Outline: as §2

[15] = Tmax in cynomolgus monkey at 10 mg/kg, po; type: ADME, organism-based, Macaca fascicularis; details: in vivo
Outline: (§4)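 Tmax from oral 10 mg/kg dosing. Rat: male Sprague-Dawley, 0.5% MC suspension, n = 3. Guinea pig: 20% NMP + 0.5% MC suspension, n = 3. Dog and monkey: 2.5 μL/mL Tween 80 + 0.5% MC suspension.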

[16] = Ratio of drug uptake in brain to plasma of cynomolgus monkey at 10 mg/kg, po; type: ADME, organism-based, Macaca fascicularis; details: read-out: BPR
[17] = Apparent volume of distribution in cynomolgus monkey at 1 mg/kg, iv; type: ADME, organism-based, Macaca fascicularis; details: in vivo, read-out: Vz
Outline: as §3

[18] = Tmax in Beagle dog at 10 mg/kg, po; type: ADME, organism-based, Canis lupus familiaris; details: in vivo
Outline: as §4

[19] = Ratio of drug uptake in brain to plasma of Dunkin-Hartley guinea pig at 10 mg/kg, po; type: ADME, organism-based, Cavia porcellus; details: for Kp: Dunkin-Hartley, brain/plasma, read-out: BPR
[20] = AUC (0 to 24 hrs) in Sprague-Dawley rat at 10 mg/kg, po; type: ADME, organism-based; design: dose 10 mg/kg, time < 24 hr, route oral; details: in vivo
Outline: as §1

[21] = Tmax in Sprague-Dawley rat at 10 mg/kg, po; type: ADME, organism-based; details: in vivo
Outline: as §4

[22] = Tmax in Dunkin-Hartley guinea pig at 10 mg/kg, po; type: ADME, organism-based, Cavia porcellus; details: in vivo
Outline: as §4

[23] = Cmax in Beagle dog at 10 mg/kg, po; type: ADME, organism-based, Canis lupus familiaris; design: dose 10 mg/kg, route oral; details: in vivo
Outline: as §1

[24] = Cmax in Dunkin-Hartley guinea pig at 10 mg/kg, po; type: ADME, organism-based, Cavia porcellus; design: dose 10 mg/kg, route oral; details: in vivo
Outline: as §1

[25] = Apparent volume of distribution in Sprague-Dawley rat at 1 mg/kg, iv; type: ADME, organism-based; details: in vivo, read-out: Vz
Outline: as §3

[26] = Ratio of drug uptake in brain to plasma of Sprague-Dawley rat at 10 mg/kg, po; type: ADME, organism-based; details: read-out: BPR

SMILES | inhibition [1] | inhibition [2] | Papp [3] | IC50 [4] | IC50 [5] | Cmax [6] | half-life [7] | fraction unbound at 5 h, 10 µM [8] | AUC(0-t) at 24 h [9] | Vd [10] | bioavailability [11] | clearance [12] | Cmax [13] | half-life [14] | Tmax [15] | Kp [16] | Vd [17] | Tmax [18] | AUC(0-t) at 24 h [20] | Tmax [21] | also measured
CC1(C)Cc2c(c(C(=O)Nc3cc(C(F)(F)F)ccc3F)cc3nc(Nc4c(F)cccc4Cl)[nH]c23)O1 | 99.2% | 22.9% | 0.62 ×10⁻⁶ cm/s | 9.6 nM | 2470 nM |  |  |  |  |  |  |  |  |  |  |  |  |  |  |  | 
Cn1c(Nc2c(F)cccc2Cl)nc2cc(C(=O)Nc3cccc(C(F)(F)F)c3)c3c(c21)CC(C)(C)O3 | 61.4% | 10.6% |  | 3 nM | 3180 nM |  |  |  |  |  |  |  |  |  |  |  |  |  |  |  | 
CC1(C)Cc2c(c(C(=O)Nc3ccc(F)c(C(F)(F)F)c3)cc3nc(Nc4c(F)cccc4Cl)[nH]c23)O1 | 100% |  | 0.33 ×10⁻⁶ cm/s | 14 nM | 2320 nM | 680 ng/mL | 4 h | 0.009 | 4120 ng·h/mL | 1.94 L/kg | 91% | 11.2 mL/min/kg | 995 ng/mL | 6.45 h | 24 h | 0.32 | 1.83 L/kg | 12 h | 11000 ng·h/mL | 2 h | Kp [19]: 0.44; Tmax [22]: 2 h; Cmax [23]: 492 ng/mL; Cmax [24]: 361 ng/mL; Vd [25]: 3.85 L/kg; Kp [26]: 0.18

Further compounds by falling IC50 [4], results first:

inhibition [1] | inhibition [2] | Papp [3] | IC50 [4] | IC50 [5] | Cmax [6] | half-life [7] | fraction unbound at 5 h, 10 µM [8] | AUC(0-t) at 24 h [9] | Vd [10] | bioavailability [11] | clearance [12] | Cmax [13] | half-life [14] | Tmax [15] | Kp [16] | Vd [17] | Tmax [18] | AUC(0-t) at 24 h [20] | Tmax [21] | SMILES | also measured
17.9% | 5.1% | 1.34 ×10⁻⁶ cm/s | 30 nM |  | 499 ng/mL | 7 h | 0.003 | 408 ng·h/mL | 9.17 L/kg | 14% | 8.2 mL/min/kg | 210 ng/mL | 12 h | 12 h | 0.16 | 2.1 L/kg | 8 h | 2580 ng·h/mL | 4 h | Cc1cccc(Cl)c1Nc1nc2cc(C(=O)Nc3cc(C(F)(F)F)ccc3F)c3c(c2[nH]1)CC(C)(C)O3 | BPR ([19]; brain, BLD = below limit of detection): Bld; Tmax [22]: 1 h; Cmax [23]: 843 ng/mL; Cmax [24]: 80 ng/mL; Vd [25]: 4.84 L/kg; Kp [26]: 0.04
15.4% | 4.3% | 0.63 ×10⁻⁶ cm/s | 4.1 nM |  | 323 ng/mL | 2.7 h | 0.008 | 639 ng·h/mL | 5.4 L/kg | 43% | 16.2 mL/min/kg | 344 ng/mL | 5.3 h | 6 h | 0.37 | 4.1 L/kg | 12 h | 4020 ng·h/mL | 4 h | CC1(C)Cc2c(c(C(=O)Nc3ccc(C(F)(F)F)cn3)cc3nc(Nc4c(Cl)cccc4Cl)[nH]c23)O1 | Kp [19]: 0.58; Tmax [22]: 12 h; Cmax [23]: 336 ng/mL; Cmax [24]: 91 ng/mL; Vd [25]: 3.77 L/kg; Kp [26]: 0.16
